{"source": "ChEMBL document CHEMBL3286350", "about": "“Aplysinellamides A-C, bromotyrosine-derived metabolites from an Australian Aplysinella sp. marine sponge” (2014)", "key": {"CCF-STTG1 [1]": {"test_system": "CCF-STTG1", "assay": "Induction of apolipoprotein E secretion from human CCF-STTG1 cells up to 40 uM after 96 hrs by ELISA", "assay_type": "functional, cell-based", "outline": "(§1)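 Human CCF-STTG1 astrocytoma cells were incubated with test compounds at concentrations of up to 40 μM for 96 h, and apolipoprotein E secretion was then measured. The assay was also applied to fractions.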"}, "CCF-STTG1 [2]": {"test_system": "CCF-STTG1", "assay": "Induction of apolipoprotein E secretion from human CCF-STTG1 cells at 30 uM after 96 hrs by ELISA relative to control", "assay_type": "functional", "outline": "as §1"}}, "note": "Active and inactive are the calls of the source. The calls are words filed in the database; no cut-off is given here."}
{"smiles": "CNCCc1cc(Br)c(OCCCN(C)C)c(Br)c1", "values": [{"measurement": "Activity", "setting": "CCF-STTG1 [1]", "value": "inactive"}]}
{"smiles": "COc1ccc(/C=C/C(=O)NCCCCC(=O)O)cc1Br", "values": [{"measurement": "Activity", "setting": "CCF-STTG1 [1]", "value": "inactive"}]}
{"smiles": "CN(C)CCc1cc(Br)c(O)c(Br)c1", "values": [{"measurement": "Activity", "setting": "CCF-STTG1 [1]", "value": "inactive"}]}
{"smiles": "COc1c(Br)cc(/C=C/C(=O)NCCCC[C@@H](N)C(=O)O)cc1Br", "values": [{"measurement": "Activity", "setting": "CCF-STTG1 [1]", "value": "inactive"}]}
{"smiles": "COc1ccc(C[C@H](N)C(=O)NCCc2cc(Br)c(OCCCN(C)C)c(Br)c2)cc1Br", "values": [{"measurement": "Activity", "setting": "CCF-STTG1 [1]", "value": "inactive"}]}
{"smiles": "CN(C)CCCOc1c(Br)cc(CC[N+](C)(C)O)cc1Br", "values": [{"measurement": "Activity", "setting": "CCF-STTG1 [1]", "value": "inactive"}]}
{"smiles": "COc1c(Br)cc(C(=O)O)cc1Br", "values": [{"measurement": "Activity", "setting": "CCF-STTG1 [1]", "value": "inactive"}]}
{"smiles": "COc1ccc(/C=C/C(=O)NCCCC[C@@H](N)C(=O)O)cc1Br", "values": [{"measurement": "Activity", "setting": "CCF-STTG1 [1]", "value": "inactive"}]}
{"smiles": "CN(C)CCCOc1c(Br)cc(CCN(C)C)cc1Br", "note": "[APLYSAMINE]", "values": [{"measurement": "fold change (FC)", "setting": "CCF-STTG1 [2]", "value": 2}]}
{"smiles": "COc1ccc(CC(C(=O)O)[N+](C)(C)C)cc1Br", "note": "(stereo not given)", "values": [{"measurement": "Activity", "setting": "CCF-STTG1 [1]", "value": "inactive"}]}
